From ChEMBL document CHEMBL4699413, “Structure-guided discovery of selective methionyl-tRNA synthetase inhibitors with potent activity against Trypanosoma brucei” (RSC Med Chem, 2020)

Key:
[1] = Cytotoxicity against human WIL2-NS cells assessed as reduction in cell viability after 48 hrs by alamar blue dye based assay
Outline: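 CRL-8155 lymphocytic cells in RPMI with 10% heat-inactivated FBS, 2 mM L-glutamine, 0.4 mM sodium pyruvate, penicillin/streptomycin, 37 °C, 5% CO₂; 30 000 cells/well; quadruplicate serial 3-fold dilutions from 50 µM (or 25 µM); AlamarBlue at 48 h, 50 µM quinacrine as background; percent inhibition versus untreated wells; single experiment.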

[2] = Cytotoxicity against human HepG2 cells assessed as reduction in cell viability after 48 hrs by alamar blue dye based assay
[3] = test system: Trypanosoma brucei brucei; test: Antitrypanosomal activity against blood stream form of Trypanosoma brucei brucei 427 assessed as parasite growth inhibition incubated for 48 hrs by alamar blue dye based assay; format: functional, organism-based; conditions: Trypanosoma brucei, 427, 48 h
Outline: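 Bloodstream-form BSF 427 parasites in HMI-9 with 10% heat-inactivated FBS and penicillin/streptomycin, 37 °C, 5% CO₂; 10 000 cells/well initial inoculum; serial 3-fold dilutions in triplicate; Alamar Blue read at 48 h. Pentamidine control.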

[4] = Ratio of drug level in brain to plasma in Swiss Webster mouse at 5 mg/kg, ip measured after 60 mins by LC-MS analysis; format: ADME, organism-based; conditions: 1 h
Outline: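 Swiss Webster mice, triplicate, 5 mg kg⁻¹ IP in 7% Tween80, 5% DMSO, 3% EtOH in saline; plasma and brain collected 1 h post-dose; brain homogenized in water, extracts measured by LC-MS/MS; brain levels corrected for 3% v/w blood content.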

[5] = target: T1, Methionine--tRNA ligase, mitochondrial (Homo sapiens, UniProt Q96GW9); test: Inhibition of mitochondrial MetRS-mediated mitochondrial protein synthesis in human HepG2 cells measured after 6 days by ELISA; format: cell-based
T1 sequence (Q96GW9 whole entry): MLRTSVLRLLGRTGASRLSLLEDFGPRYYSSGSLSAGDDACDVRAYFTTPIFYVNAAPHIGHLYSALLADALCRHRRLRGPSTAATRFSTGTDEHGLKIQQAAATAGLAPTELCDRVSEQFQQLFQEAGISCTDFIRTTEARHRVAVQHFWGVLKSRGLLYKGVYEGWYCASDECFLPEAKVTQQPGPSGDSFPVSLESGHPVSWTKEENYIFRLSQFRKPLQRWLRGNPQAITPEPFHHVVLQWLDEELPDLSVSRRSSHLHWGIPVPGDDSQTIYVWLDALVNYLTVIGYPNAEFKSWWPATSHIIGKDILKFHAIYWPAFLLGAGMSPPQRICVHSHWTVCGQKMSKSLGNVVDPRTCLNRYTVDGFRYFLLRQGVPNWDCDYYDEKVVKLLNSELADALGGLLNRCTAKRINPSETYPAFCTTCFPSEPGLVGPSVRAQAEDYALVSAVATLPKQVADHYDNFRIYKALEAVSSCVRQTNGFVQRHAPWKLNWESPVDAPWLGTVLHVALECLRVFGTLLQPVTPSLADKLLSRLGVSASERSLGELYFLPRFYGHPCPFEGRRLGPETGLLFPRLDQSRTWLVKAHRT
Outline: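 HepG2 seeded 6000 cells/well on collagen-coated plates, grown 24 h in DMEM/F12 with 10% FBS, pyruvate, antibiotics; then serial 3-fold dilutions from 25 µM in duplicate, 6 days at 37 °C, medium with compound refreshed every 48 h; paraformaldehyde-fixed, COX-1 quantified by in-cell ELISA. Chloramphenicol control.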

[6] = test system: mitochondrial MetRS (mitochondrial protein synthesis); test: Selectivity index, ratio of EC50 for inhibition of mitochondrial MetRS-mediated mitochondrial protein synthesis in human HepG2 cells to EC50 for antitrypanosomal activity against blood stream form of Trypanosoma brucei brucei 427; format: toxicity, cell-based; conditions: read-out: Ratio EC50

Row | Structure (SMILES) | CC50 at 48 h [1] [µM] | CC50 at 48 h [2] [µM] | EC50 [3] [µM] | BPR [4] [%] | EC50 [5] [µM] | selectivity ratio [6]
1 | CCn1c(Cc2ccc(Cl)cc2Cl)cn(Cc2nc3c(Cl)cccc3[nH]2)c1=O | > 50 | > 50 | 0.21 | – | – | –
2 | CC(C)n1c(Cc2ccc(Cl)cc2Cl)cn(Cc2nc3nc(F)ccc3[nH]2)c1=O | > 50 | > 50 | 0.0023 | – | – | –
3 | CCn1c(Cc2ccc(Cl)cc2Cl)cn(Cc2nc3cc(C(F)(F)F)ccc3[nH]2)c1=O | > 50 | > 50 | > 2 | – | – | –
4 | COc1ccc(Cc2cn(Cc3nc4nc(Cl)ccc4[nH]3)c(=O)n2CC(F)F)c(Cl)c1 | > 50 | > 50 | 0.0036 | – | – | –
5 | O=c1n(Cc2nc3nc(Cl)ccc3[nH]2)cc(Cc2ccc(Cl)cc2Cl)n1CC(F)F | > 50 | > 50 | 0.003 | 0 | 0.43 | 143
6 | COc1ccc(-c2nccn3c(=O)n(Cc4nc5nc(Cl)ccc5[nH]4)cc23)c(Cl)c1 | > 50 | > 50 | 0.031 | – | – | –
7 | FC(F)(F)c1ccc(-c2cccc3nc(Cc4nc5nc(Cl)ccc5[nH]4)cn23)c(Cl)c1 | – | – | 1.78 | – | – | –
8 | CCn1c(Cc2ccc(Cl)cc2Cl)cn(Cc2nc3ccccc3[nH]2)c1=O | > 50 | > 50 | 0.04 | – | – | –
9 | O=c1n(Cc2nc3nc(F)ccc3[nH]2)cc(Cc2ccc(Cl)cc2Cl)n1C1CCOCC1 | > 50 | > 50 | 0.0058 | – | – | –
10 | CCOc1ccc(-c2cccc3nc(Cc4nc5nc(Cl)ccc5[nH]4)cn23)c(Cl)c1 | – | – | 1.9 | – | – | –
11 | CCn1c(Cc2ccc(Cl)cc2Cl)cn(Cc2nc3cnccc3[nH]2)c1=O | > 50 | > 50 | 0.39 | – | – | –
12 | COc1ccc(-c2cccn3cc(Cc4nc5nc(Cl)ccc5[nH]4)nc23)c(Cl)c1 | – | – | > 2 | – | – | –
13 | CCn1c(Cc2ccc(Cl)cc2Cl)cn(Cc2nc3cc(C)ccc3[nH]2)c1=O | > 50 | > 50 | 0.11 | – | – | –
14 | CCn1c(Cc2ccc(Cl)cc2Cl)cn(Cc2nc3ccccc3o2)c1=O | > 50 | > 50 | > 2 | – | – | –
15 | CCn1c(Cc2ccc(Cl)cc2Cl)cn(Cc2nc3cc(Cl)c(Cl)cc3[nH]2)c1=O | 31.6 | 31.3 | 0.66 | – | – | –
16 | CCn1c(Cc2ccc(Cl)cc2Cl)cn(Cc2nc3c(F)cccc3[nH]2)c1=O | 45 | > 50 | 0.031 | – | – | –
17 | Clc1ccc(-c2cccc3nc(Cc4nc5nc(Cl)ccc5[nH]4)cn23)c(Cl)c1 | 16.1 | 43.2 | 0.064 | – | – | –
18 | CCCn1c(Cc2ccc(Cl)cc2Cl)cn(Cc2nc3nc(Cl)ccc3[nH]2)c1=O | 37.8 | 26.4 | ≤ 0.0009 | – | – | –
19 | CCn1c(Cc2ccc(OC)cc2Cl)cn(Cc2nc3nc(Cl)ccc3[nH]2)c1=O | > 50 | > 50 | 0.001 | 0 | 0.039 | 39
20 | COc1ccc(-c2cccc3nc(Cc4nc5nc(F)ccc5[nH]4)cn23)c(Cl)c1 | 15.7 | > 50 | 0.059 | – | – | –

Row | Structure (SMILES) | CC50 at 48 h [1] [µM] | CC50 at 48 h [2] [µM] | EC50 [3] [µM] | BPR [4] [%] | EC50 [5] [µM] | selectivity ratio [6]
21 | CCCn1c(Cc2ccc(Cl)cc2Cl)cn(Cc2nc3nc(F)ccc3[nH]2)c1=O | > 50 | > 50 | 0.0051 | 5.5 | 0.195 | 38
22 | Clc1cc(Cl)cc(-c2cccc3nc(Cc4nc5nc(Cl)ccc5[nH]4)cn23)c1 | – | – | 0.196 | – | – | –
23 | O=c1n(Cc2nc3nc(F)ccc3[nH]2)cc(Cc2ccc(Cl)cc2Cl)n1CC1CCOCC1 | > 50 | > 50 | 0.003 | – | – | –
24 | O=c1n(Cc2nc3nc(F)ccc3[nH]2)cc(Cc2ccc(Cl)cc2Cl)n1C1CCCCC1 | 30.4 | 33.2 | 0.016 | – | – | –
25 | O=c1n(Cc2nc3nc(F)ccc3[nH]2)cc(Cc2ccc(Cl)cc2Cl)n1CC(F)F | 33.3 | > 50 | 0.0059 | 0 | 0.175 | 30
26 | CCn1c(Cc2ccc(Cl)cc2Cl)cn(Cc2nc3c(F)c(F)ccc3[nH]2)c1=O | 41 | 40.6 | 0.026 | – | – | –
27 | CCn1c(Cc2ccc(Cl)cc2Cl)cn(Cc2nc3nc(F)ccc3[nH]2)c1=O | > 50 | > 50 | 0.0034 | 0.1 | 0.29 | 85
28 | COc1ccc(-c2cccc3nc(Cc4nc5nc(Cl)ccc5[nH]4)cn23)c(Cl)c1 | 13 | > 50 | 0.024 | – | – | –
29 | CCn1c(Cc2ccc(Cl)cc2Cl)cn(Cc2nc3ncccc3[nH]2)c1=O | > 50 | > 50 | 0.017 | – | – | –
30 | Cc1ccc(-c2cccc3nc(Cc4nc5nc(Cl)ccc5[nH]4)cn23)c(Cl)c1 | – | – | > 2 | – | – | –
31 | CCn1c(Cc2ccc(Cl)cc2Cl)cn(Cc2nc3nc(Cl)ccc3[nH]2)c1=O | > 50 | > 50 | 0.0016 | 9.6 | 0.042 | 26
32 | O=c1n(Cc2nc3nc(F)ccc3[nH]2)cc(Cc2ccc(Cl)cc2Cl)n1CC1(O)CCOCC1 | > 50 | > 50 | 0.0046 | – | – | –
33 | CCn1c(Cc2ccc(Cl)cc2Cl)cn(Cc2nc3cc(Cl)ccc3[nH]2)c1=O | 27.1 | 45.3 | 0.069 | – | – | –
34 | CCn1c(Cc2ccc(Cl)cc2Cl)cn(Cc2nc3c(Cl)cc(Cl)cc3[nH]2)c1=O | 38.2 | 43.7 | 1.6 | – | – | –
35 | COc1ccc(-c2cncc3nc(Cc4nc5nc(Cl)ccc5[nH]4)cn23)c(Cl)c1 | > 50 | > 50 | 0.032 | – | – | –
36 | CCn1c(Cc2ccc(Cl)cc2Cl)cn(Cc2nc3cc(Cl)c(F)cc3[nH]2)c1=O | 20.9 | 29.8 | 0.22 | – | – | –
37 | O=C(N[C@H](CO)[C@H](O)c1ccc([N+](=O)[O-])cc1)C(Cl)Cl [CHLORAMPHENICOL] | – | – | – | – | 7.9 | –
38 | N=C(N)c1ccc(OCCCCCOc2ccc(C(=N)N)cc2)cc1 [PENTAMIDINE] | – | – | 0.0017 | – | – | –
39 | CCN(CC)CCCC(C)Nc1c2ccc(Cl)cc2nc2ccc(OC)cc12 (stereo not given) [QUINACRINE] | 4.8 | 7.6 | – | – | – | –
